Reference: ChEMBL document CHEMBL1137076, “New arylpiperazine 5-HT(1A) receptor ligands containing the pyrimido[2,1-f]purine fragment: synthesis, in vitro, and in vivo pharmacological evaluation” (J Med Chem, 2004)
Several values for one entry are separate records, joined by “and”; a condition that tells them apart may be missing. Equal values may be shown once.

Assays:
[1] = target: T1, 5-hydroxytryptamine receptor 1A (Rattus norvegicus, UniProt P19327); test: Ability to bind to central serotonin 5-hydroxytryptamine 1A receptor in vitro in hippocampus of the rat brain using [3H]8-OH-DPAT radioligand; type: tissue-based
T1 sequence (P19327 whole entry): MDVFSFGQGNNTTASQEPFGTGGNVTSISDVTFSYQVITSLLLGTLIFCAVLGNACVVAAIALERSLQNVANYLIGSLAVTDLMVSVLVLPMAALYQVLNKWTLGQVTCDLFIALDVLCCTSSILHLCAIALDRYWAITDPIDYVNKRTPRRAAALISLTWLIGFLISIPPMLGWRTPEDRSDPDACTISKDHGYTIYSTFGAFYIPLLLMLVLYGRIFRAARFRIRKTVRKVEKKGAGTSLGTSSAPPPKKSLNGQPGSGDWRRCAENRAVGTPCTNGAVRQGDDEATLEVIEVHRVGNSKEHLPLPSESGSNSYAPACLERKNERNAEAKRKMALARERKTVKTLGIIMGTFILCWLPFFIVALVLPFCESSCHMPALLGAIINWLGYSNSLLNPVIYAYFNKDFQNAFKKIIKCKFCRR
Method in brief: (§1)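 Competition binding in rat brain tissue: hippocampus with [3H]-8-OH-DPAT (5-HT1A); cortex with [3H]-ketanserin (5-HT2A) or [3H]-prazosin (α1). Ki from at least three experiments using 10–14 concentrations (10⁻¹⁰–10⁻⁵ M), each in triplicate.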

[2] = target: 5-hydroxytryptamine receptor 2A (Rattus norvegicus, UniProt P14842); test: Ability to bind to central serotonin 5-hydroxytryptamine 2A receptor in vitro in cortex of the rat brain using [3H]ketanserin radioligand; type: tissue-based; method in brief: as §1
[3] = target: T2, Adrenergic receptor alpha-1 (Rattus norvegicus, UniProt P15823+P23944+P43140); test: Ability to bind to alpha-1 adrenergic receptor in vitro in cortex of the rat brain using [3H]prazosin radioligand; type: tissue-based; method in brief: as §1
T2 sequence (P15823 whole entry): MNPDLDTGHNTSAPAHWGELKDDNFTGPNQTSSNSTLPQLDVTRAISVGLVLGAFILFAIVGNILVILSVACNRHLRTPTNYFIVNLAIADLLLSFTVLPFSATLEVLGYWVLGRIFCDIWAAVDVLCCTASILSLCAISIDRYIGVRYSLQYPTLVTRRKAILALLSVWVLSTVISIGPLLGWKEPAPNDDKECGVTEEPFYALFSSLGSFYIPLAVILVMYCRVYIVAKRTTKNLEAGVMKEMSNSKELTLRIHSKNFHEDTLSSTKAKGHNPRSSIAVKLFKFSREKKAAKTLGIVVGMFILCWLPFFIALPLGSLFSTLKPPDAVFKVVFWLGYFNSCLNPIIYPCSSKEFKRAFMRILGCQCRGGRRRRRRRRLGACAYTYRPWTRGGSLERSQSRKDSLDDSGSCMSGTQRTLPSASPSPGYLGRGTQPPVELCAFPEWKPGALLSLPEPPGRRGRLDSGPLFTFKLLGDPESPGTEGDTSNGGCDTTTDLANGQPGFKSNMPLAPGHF
T2 sequence (P23944 whole entry): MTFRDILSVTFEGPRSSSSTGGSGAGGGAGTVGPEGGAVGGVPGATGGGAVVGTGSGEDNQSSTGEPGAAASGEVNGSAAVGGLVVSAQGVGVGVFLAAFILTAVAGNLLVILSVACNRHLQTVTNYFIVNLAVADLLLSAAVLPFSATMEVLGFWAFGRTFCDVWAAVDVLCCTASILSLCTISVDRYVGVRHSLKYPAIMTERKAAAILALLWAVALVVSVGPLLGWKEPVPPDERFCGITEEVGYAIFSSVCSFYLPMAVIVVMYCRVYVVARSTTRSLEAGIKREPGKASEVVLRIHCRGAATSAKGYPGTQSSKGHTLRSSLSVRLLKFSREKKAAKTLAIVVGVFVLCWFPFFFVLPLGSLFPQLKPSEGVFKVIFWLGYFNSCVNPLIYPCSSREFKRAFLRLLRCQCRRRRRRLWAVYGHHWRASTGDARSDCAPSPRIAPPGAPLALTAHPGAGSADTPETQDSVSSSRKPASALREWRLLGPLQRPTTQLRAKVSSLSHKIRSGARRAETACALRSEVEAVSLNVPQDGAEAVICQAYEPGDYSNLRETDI
T2 sequence (P43140 whole entry): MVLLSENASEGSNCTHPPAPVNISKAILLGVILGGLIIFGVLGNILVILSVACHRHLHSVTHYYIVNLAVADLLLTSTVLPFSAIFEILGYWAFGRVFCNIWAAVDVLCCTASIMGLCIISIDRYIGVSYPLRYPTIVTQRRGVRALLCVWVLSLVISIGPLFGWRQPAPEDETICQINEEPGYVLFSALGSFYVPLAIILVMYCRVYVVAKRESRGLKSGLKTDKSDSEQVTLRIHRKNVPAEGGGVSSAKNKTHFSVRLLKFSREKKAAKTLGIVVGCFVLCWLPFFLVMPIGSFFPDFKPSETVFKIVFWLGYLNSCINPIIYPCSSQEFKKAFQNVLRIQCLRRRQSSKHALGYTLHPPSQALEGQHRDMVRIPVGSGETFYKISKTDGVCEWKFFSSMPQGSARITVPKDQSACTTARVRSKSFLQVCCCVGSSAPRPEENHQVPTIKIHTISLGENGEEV

D(2) dopamine receptor = D(2) dopamine receptor (Rattus norvegicus, UniProt P61169); test: Ability to bind to Dopamine receptor D2 in vitro in rat sriatal membranes using [3H]spiperone radioligand; type: cell membranes
Method in brief: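 Rat striatal membranes with [3H]spiperone; ketanserin 50 nM in buffer to block 5-HT2A binding; nonspecific binding with (±)-butaclamol 5 μM; 50 mM potassium phosphate pH 7.4; 37 °C, 30 min; vacuum filtration onto glass fiber, scintillation counting. Ki via Cheng-Prusoff from ≥3 experiments, 10 concentrations in triplicate.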

[4] = target: T3, 5-hydroxytryptamine receptor 1A (Mus musculus) (UniProt Q64264); test: The hypothermia produced in mice was regarded as a measure of presynaptic 5-HT1A receptor agonistic activity; Agonist; type: functional; conditions: filed as agonist
T3 sequence (whole entry): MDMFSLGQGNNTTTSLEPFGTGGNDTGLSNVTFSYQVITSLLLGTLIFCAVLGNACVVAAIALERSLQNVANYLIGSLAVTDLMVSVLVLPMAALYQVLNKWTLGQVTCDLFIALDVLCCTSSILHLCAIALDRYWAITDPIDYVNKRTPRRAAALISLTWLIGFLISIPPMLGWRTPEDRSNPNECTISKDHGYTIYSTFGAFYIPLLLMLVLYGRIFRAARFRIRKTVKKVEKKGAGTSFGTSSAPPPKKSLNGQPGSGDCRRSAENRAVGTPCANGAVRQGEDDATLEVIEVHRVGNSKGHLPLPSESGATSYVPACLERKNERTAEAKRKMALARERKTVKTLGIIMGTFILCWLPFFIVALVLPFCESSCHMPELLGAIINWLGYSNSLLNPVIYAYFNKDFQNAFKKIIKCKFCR

[5] = target: 5-hydroxytryptamine receptor 1A (Rattus norvegicus) (UniProt P19327); test: Ability inhibit symptoms induced by 8-OH-DPAT was regarded as postsynaptic 5-HT1A receptor antagonistic activity; Antagonist; conditions: filed as antagonist
Mus musculus = species on record: Mus musculus; test: Ability to inhibit 8-OH-DPAT-induced hypothermia was taken as a measure of presynaptic antagonistic activity; Antagonist; type: functional, organism-based; conditions: filed as antagonist
[6] = target: 5-hydroxytryptamine receptor 2A (Mus musculus) (UniProt P35363); test: The ability to antagonize head twitches in mice, observed after administration of (+/-)- DOI, was used to evaluate 5-HT2A receptor antagonistic property; Antagonist; type: functional, organism-based; conditions: filed as antagonist
Method in brief: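 Male Albino Swiss mice habituated 20 min in glass cages; compounds ip (1% Tween 80) 60 min before (±)-DOI 2.5 mg/kg; head twitches counted for 20 min after DOI. ID50 by Litchfield-Wilcoxon.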

Rattus norvegicus [7] = test: Effect of Compound administered 60 min before the test in the conflict drinking test in rat (n = 8 rats/group) at 2.5 mg/kg; type: functional
Method in brief: (§2)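 Male Wistar rats (250-300 g), compound suspended in 1% aqueous Tween 80, given ip (2 mL/kg) 60 min before test. Rats adapted 10 min to chamber, water-deprived 24 h, readapted 10 min with bottle, 30 min home-cage drinking, deprived another 24 h. After 30 s free drinking, licks punished by 0.5 mA shock; shocks accepted in 5 min counted. n=8/group; ANOVA with Dunnett test.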

Rattus norvegicus [8] = test: Effect of Compound administered 60 min before the test in the conflict drinking test in rat (n = 8 rats/group) at 5 mg/kg; type: functional; method in brief: as §2
Rattus norvegicus [9] = test: Effect of compound administered 60 min before the test in the forced swimming test in Rat (8 rats per group) at 10 mg/kg; type: functional
Method in brief: (§3)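 Male Wistar rats, n=8/group; forced swim per Porsolt: 15 min pretest in cylinders with 15 cm water at 25 °C, retest 24 h later; total immobility over 5 min. Drug ip 60 min before test; imipramine in saline, test compound suspended in 1% Tween 80; Dunnett test vs vehicle.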

Rattus norvegicus [10] = test: Effect of compound administered 60 min before the test in the forced swimming test in Rat (8 rats per group) at 20 mg/kg; type: functional; method in brief: as §3
Rattus norvegicus [11] = test: Effect of compound administered 60 min before the test in the forced swimming test in Rat (8 rats per group) at 5 mg/kg; type: functional; method in brief: as §3
Rattus norvegicus [12] = test: Effect of compound administered 60 min before the test in the forced swimming test in Rat (8 rats per group) at 30 mg/kg; type: functional; method in brief: as §3
Rattus norvegicus [13] = test: Effect of compound administered 60 min before the test in the forced swimming test in Rat (8 rats per group) at 40 mg/kg; type: functional; method in brief: as §3

Sequence of 5-hydroxytryptamine receptor 2A (P14842 whole entry): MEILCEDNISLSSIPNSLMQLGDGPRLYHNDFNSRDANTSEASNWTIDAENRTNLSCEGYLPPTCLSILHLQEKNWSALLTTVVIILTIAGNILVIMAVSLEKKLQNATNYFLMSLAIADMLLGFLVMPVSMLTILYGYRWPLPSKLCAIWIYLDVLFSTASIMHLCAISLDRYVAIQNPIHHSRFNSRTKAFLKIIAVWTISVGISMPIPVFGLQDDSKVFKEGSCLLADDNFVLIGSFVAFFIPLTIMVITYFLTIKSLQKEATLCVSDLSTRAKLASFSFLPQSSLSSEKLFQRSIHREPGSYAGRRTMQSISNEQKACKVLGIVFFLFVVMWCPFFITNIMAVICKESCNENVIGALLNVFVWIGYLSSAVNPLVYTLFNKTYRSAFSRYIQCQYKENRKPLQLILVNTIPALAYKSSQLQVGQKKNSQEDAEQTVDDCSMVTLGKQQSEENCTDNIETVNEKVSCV
Sequence of D(2) dopamine receptor (P61169 whole entry): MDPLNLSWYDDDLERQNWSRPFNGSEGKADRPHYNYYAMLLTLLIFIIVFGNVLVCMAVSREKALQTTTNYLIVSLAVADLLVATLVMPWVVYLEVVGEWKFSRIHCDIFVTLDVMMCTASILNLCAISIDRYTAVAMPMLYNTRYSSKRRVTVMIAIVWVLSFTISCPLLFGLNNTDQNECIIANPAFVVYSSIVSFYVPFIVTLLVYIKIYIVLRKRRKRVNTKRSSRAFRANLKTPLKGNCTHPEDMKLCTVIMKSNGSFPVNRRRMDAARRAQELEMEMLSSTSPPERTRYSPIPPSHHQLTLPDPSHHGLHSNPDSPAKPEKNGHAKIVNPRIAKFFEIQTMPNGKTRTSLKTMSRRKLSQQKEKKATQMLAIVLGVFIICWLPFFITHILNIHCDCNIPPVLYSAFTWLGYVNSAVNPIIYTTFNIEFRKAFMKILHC
Sequence of 5-hydroxytryptamine receptor 2A (Mus musculus) (P35363 whole entry): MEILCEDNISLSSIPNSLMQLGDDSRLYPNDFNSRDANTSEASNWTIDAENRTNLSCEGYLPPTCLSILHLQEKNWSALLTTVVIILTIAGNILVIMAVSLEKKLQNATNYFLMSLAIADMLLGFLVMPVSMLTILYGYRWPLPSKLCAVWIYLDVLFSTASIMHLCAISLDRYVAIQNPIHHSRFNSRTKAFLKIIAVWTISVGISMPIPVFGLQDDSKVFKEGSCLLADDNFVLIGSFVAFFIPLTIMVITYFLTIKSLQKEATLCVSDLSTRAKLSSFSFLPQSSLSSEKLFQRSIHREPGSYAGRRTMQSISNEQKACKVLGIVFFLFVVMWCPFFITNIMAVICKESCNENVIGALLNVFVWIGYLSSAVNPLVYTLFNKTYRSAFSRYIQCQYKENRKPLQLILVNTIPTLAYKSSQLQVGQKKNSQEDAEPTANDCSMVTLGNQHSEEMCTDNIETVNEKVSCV

| Compound | Ki [1] [nM] | Ki [2] [nM] | Ki [3] [nM] | Ki (D(2) dopamine receptor) [nM] | Functional profile [4] | Functional profile [5] | other results |
| --- | --- | --- | --- | --- | --- | --- | --- |
| Cn1c(=O)c2c(nc3nc(NCCN4CCN(c5cccc(Cl)c5)CC4)ccn32)n(C)c1=O | 23 | 234 | 29 | 182 | Agonist | Antagonist |  |
| COc1ccccc1N1CCN(CCCNc2ccn3c(n2)nc2c3c(=O)n(C)c(=O)n2C)CC1 | 34 | 835 | 33 | 1170 |  | Antagonist |  |
| Cn1c(=O)c2c(nc3nc(NCCN4CCN(c5ccccc5)CC4)c(Br)cn32)n(C)c1=O | 87 | 440 |  | 1240 |  | Antagonist |  |
| COc1ccccc1N1CCN(CCNc2ccn3c(n2)nc2c3c(=O)n(C)c(=O)n2C)CC1 | 1.1 | 246 | 58 | 1330 |  | Antagonist | Functional profile (Mus musculus): Antagonist |
| Cn1c(=O)c2c(nc3nc(NCCN4CCN(c5cccc(Cl)c5)CC4)c(Br)cn32)n(C)c1=O | 68 | 64 |  | 165 |  | Antagonist | Functional profile [6]: Antagonist |
| CN1C(=O)CN=C(c2ccccc2)c2cc(Cl)ccc21 [DIAZEPAM] |  |  |  |  |  |  | Effect (Rattus norvegicus [7]): 306.5% and 685.7%; No. of shocks accepted/5 min (Rattus norvegicus [7]): 23.6 and 52.8; Effect (Rattus norvegicus [8]): 533.8%; No. of shocks accepted/5 min (Rattus norvegicus [8]): 41.1 |
| Cn1c(=O)c2c(nc3nc(NCCCN4CCN(c5ccccc5)CC4)ccn32)n(C)c1=O | 19 | 72 | 25 | 430 |  | Antagonist | Functional profile (Mus musculus): Antagonist; Functional profile [6]: Antagonist |
| Cn1c(=O)c2c(nc3nc(NCCCN4CCN(c5cccc(Cl)c5)CC4)ccn32)n(C)c1=O | 46 | 56 | 21 | 94 | Agonist | Antagonist | Functional profile [6]: Antagonist |
| Cn1c(=O)c2c(nc3nc(NCCCN4CCN(c5ccccc5)CC4)c(Br)cn32)n(C)c1=O | 11 | 297 | 11 | 414 | Agonist |  | Effect (Rattus norvegicus [9]): 64.4%; Immobility time (Rattus norvegicus [9]): 153.1 s; Effect (Rattus norvegicus [10]): 69.6%; Immobility time (Rattus norvegicus [10]): 165.6 s; Effect (Rattus norvegicus [11]): 73.1%; Immobility time (Rattus norvegicus [11]): 173.9 s; Effect (Rattus norvegicus [8]): 491.9%; No. of shocks accepted/5 min (Rattus norvegicus [8]): 36.4 |
| COc1ccccc1N1CCN(CCNc2nc3nc4c(c(=O)n(C)c(=O)n4C)n3cc2Br)CC1 | 62 | 86 | 62 | 226 | Agonist | Antagonist |  |
| Cn1c(=O)c2c(nc3n(CCCN4CCN(c5ccccc5)CC4)c(=O)ccn23)n(C)c1=O | 25 | 4680 |  |  |  |  |  |
| COc1ccccc1N1CCN(CCCN2CCCn3c2nc2c3c(=O)n(C)c(=O)n2C)CC1 | 17.2 | 562 |  |  |  |  |  |
| Cn1c(=O)c2c(nc3n2CCCN3CCCCN2CCN(c3ccccc3)CC2)n(C)c1=O | 2.1 | 243 |  |  |  |  |  |
| Cn1c(=O)c2c(nc3nc(NCCCN4CCN(c5cccc(Cl)c5)CC4)c(Br)cn32)n(C)c1=O | 49 | 85 | 46 | 264 | Agonist | Antagonist | Functional profile [6]: Antagonist |
| COc1ccccc1N1CCN(CCCNc2nc3nc4c(c(=O)n(C)c(=O)n4C)n3cc2Br)CC1 | 36 | 880 | 38 | 325 | Agonist | Antagonist |  |
| COc1ccccc1N1CCN(CCCn2c(=O)ccn3c4c(=O)n(C)c(=O)n(C)c4nc23)CC1 | 10.4 | 3880 |  |  |  |  |  |
| CN(C)CCCN1c2ccccc2CCc2ccccc21 [IMIPRAMINE] |  |  |  |  |  |  | Effect (Rattus norvegicus [10]): 81.9%; Immobility time (Rattus norvegicus [10]): 155 s; Effect (Rattus norvegicus [12]): 63.3%; Immobility time (Rattus norvegicus [12]): 120.4 s; Effect (Rattus norvegicus [13]): 52.7%; Immobility time (Rattus norvegicus [13]): 99.7 s |
